This note sets out measurements from ChEMBL document CHEMBL4334463, “Free Ligand 1D NMR Conformational Signatures To Enhance Structure Based Drug Design of a Mcl-1 Inhibitor (AZD5991) and Other Synthetic Macrocycles” (J Med Chem, 2019).

One data set concerns the target T1, Induced myeloid leukemia cell differentiation protein Mcl-1 (Homo sapiens, UniProt Q07820). The data set is described as follows: Inhibition of Mcl1 (unknown origin) by TR-FRET assay.
Details: not given
For orientation: In TR-FRET formats the signal depends on donor and acceptor labels being close together.
Target sequence in this assay (Q07820 whole entry): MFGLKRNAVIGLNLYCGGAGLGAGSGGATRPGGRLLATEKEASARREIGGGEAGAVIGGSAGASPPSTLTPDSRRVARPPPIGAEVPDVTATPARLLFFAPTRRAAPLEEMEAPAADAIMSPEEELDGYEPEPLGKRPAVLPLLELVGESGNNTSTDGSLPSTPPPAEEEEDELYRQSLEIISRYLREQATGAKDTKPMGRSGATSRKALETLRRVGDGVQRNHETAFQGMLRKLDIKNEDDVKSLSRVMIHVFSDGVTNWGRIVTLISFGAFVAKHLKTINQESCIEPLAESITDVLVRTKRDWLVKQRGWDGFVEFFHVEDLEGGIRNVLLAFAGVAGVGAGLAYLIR
What is called Ki is a dissociation constant, usually derived from enzyme kinetics or from competition with a known ligand. `C[C@H]1CCN(C)C(=O)C[C@@H](Cc2ccc(Cl)c(Cl)c2)NC(=O)CN2C(=O)[C@H](CCc3ccccc32)NC(=O)C[C@H](Cc2ccc(Cl)cc2)N1` yielded an inhibitory constant (Ki) of 48 nM.
`CC1CCN[C@@H](Cc2ccc(Cl)cc2)CC(=O)N[C@H]2CCc3ccccc3N(CC(=O)N[C@H](Cc3ccc(Cl)c(Cl)c3)CC(=O)N1C)C2=O` (stereo in doubt; 12) had a Ki of 300 nM.
The compound `C[C@@H]1CCN(C)C(=O)C[C@@H](Cc2ccc(Cl)c(Cl)c2)NC(=O)CN2C(=O)[C@H](CCc3ccccc32)NC(=O)C[C@H](Cc2ccc(Cl)cc2)N1` had a Ki of 739 nM.
Turning to `Cc1nn(C)c(C)c1-c1cccc2c(CCCOc3cccc4ccccc34)c(C(=O)O)[nH]c12`, the affinity, expressed as Ki, was 290 nM.
In turn, `CNC(=O)C[C@@H](Cc1ccc(Cl)c(Cl)c1)NC(=O)CN1C(=O)[C@@H](NC(=O)C[C@@H](N)Cc2ccc(Cl)cc2)CCc2ccccc21` had a Ki of 1990 nM.
The compound `CC1CCN[C@@H](Cc2ccc(Cl)cc2)CC(=O)N[C@H]2CCc3ccccc3N(CC(=O)N[C@H](Cc3ccc(Cl)c(Cl)c3)CC(=O)N1C)C2=O` (stereo in doubt; 11) yielded a Ki of 4960 nM. This Ki is about 2.5-fold higher than that of the compound before.
For `O=C1C[C@@H](Cc2ccc(Cl)c(Cl)c2)NC(=O)CN2C(=O)[C@H](CCc3ccccc32)NC(=O)C[C@H](Cc2ccc(Cl)cc2)NCCCN1`, the Ki came out at 5210 nM.
Turning to `CN1CCCN[C@@H](Cc2ccc(Cl)cc2)CC(=O)N[C@H]2CCc3ccccc3N(CC(=O)N[C@H](Cc3ccc(Cl)c(Cl)c3)CC1=O)C2=O`, the affinity, expressed as Ki, was 155 nM. This Ki lies about 34-fold lower than the previous one.

The next data set addresses T1, Induced myeloid leukemia cell differentiation protein Mcl-1. The data set is described as follows: Binding affinity to Mcl-1 (unknown origin) by SPR assay.
Details: not given
(In general: In SPR one partner is held on a chip, and binding of the other changes the refractive index at the surface.)
Target sequence in this assay (Q07820 whole entry, looked up): as the sequence (Q07820 whole entry) above
A word on the Kd: it is the constant that tells how readily two partners part at equilibrium. Low readings indicate a tighter complex, high ones a looser complex. `Cc1nn(C)c(C)c1-c1cccc2c(CCCOc3cccc4ccccc34)c(C(=O)O)[nH]c12`: binding was characterised by a dissociation constant (Kd) of 480 nM.

In a further data set the target is T2, B-cell lymphoma 6 protein (Homo sapiens, UniProt P41182). The data set is described as follows: Inhibition of Bcl6 (unknown origin) by TR-FRET assay.
Details: not given
The IC50 is the concentration at which inhibition is half-maximal. Take `C[C@@H]1CCCCN(C)c2cc(n3ncc(C#N)c3n2)Nc2cc3c(c(c2)O1)N(C)C(=O)CC3`: the IC50 turned out to be 25 nM.
Consider `CN1CCCCCOc2cc(cc3c2N(C)C(=O)CC3)Nc2cc1nc1c(C#N)cnn21`, for which the IC50 came to 190 nM.

The target of the next data set is T1, Induced myeloid leukemia cell differentiation protein Mcl-1.
Assay: not given
Details: not given
Target sequence in this assay (Q07820 whole entry): as above
In turn, `CN1CCCN[C@@H](Cc2ccc(S(C)(=O)=O)cc2)CC(=O)N[C@H]2CCc3ccccc3N(CC(=O)N[C@H](Cc3ccc(Cl)c(CCc4ccccc4)c3)CC1=O)C2=O` yielded a T1/2 of 18 s.

Tested on in a further data set: not listed separately
The data set can be described thus: Lipophilicity, logD of the compound at pH 7.4. The class given is physicochemical. To be noted: buffer. The method, boiled down: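 Shake-flask partitioning to determine logD, with the aqueous phase at pH 7.4.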
As a reminder, the logD is the decadic logarithm of the distribution of all forms, ionised or not, between an organic phase and buffer at a given pH. Regarding `C[C@@H]1CCCCN(C)c2cc(n3ncc(C#N)c3n2)Nc2cc3c(c(c2)O1)N(C)C(=O)CC3`, the logD was 4.
For the compound `N#Cc1cnn2c3cc(nc12)N1C[C@H](C[C@H]1CO)OC/C=C/COc1cc(cc2c1NC(=O)CC2)N3`, the logD was 2.2.
In the case of `N#Cc1cnn2c(Nc3ccc4c(c3)CCC(=O)N4)cc(N3CCC[C@H]3CO)nc12`, the pH-dependent lipophilicity (logD) stood at 2.3.
`N#Cc1cnn2c(Nc3ccc4c(c3)CCC(=O)N4)cc(N3CCC[C@H]3CC(=O)O)nc12` gave a logD of -0.4.
Compound `CN1CCCCCOc2cc(cc3c2N(C)C(=O)CC3)Nc2cc1nc1c(C#N)cnn21` returned a logD of 3.6.
In turn, `Cc1nn(C)c(C)c1-c1cccc2c(CCCOc3cccc4ccccc34)c(C(=O)O)[nH]c12` displayed a logD of 3.6.
As for `N#Cc1cnn2c3cc(nc12)N1CC[C@@H](C1)OC/C=C/COc1cc(cc2c1NC(=O)CC2)N3`, the logD stood at 2.4.
The compound `Cc1cc(CSCc2nn(C)c(C)c2-c2cccc3c(CCCOc4cccc5ccccc45)c(C(=O)O)[nH]c23)nn1C` came in with a logD of 4.2.
`CNC(=O)C[C@@H](Cc1ccc(Cl)c(Cl)c1)NC(=O)CN1C(=O)[C@@H](NC(=O)C[C@@H](N)Cc2ccc(Cl)cc2)CCc2ccccc21` came in with a logD of 3.8.
As to `O=C1C[C@@H](Cc2ccc(Cl)c(Cl)c2)NC(=O)CN2C(=O)[C@H](CCc3ccccc32)NC(=O)C[C@H](Cc2ccc(Cl)cc2)NCCCN1`, the logD came out at 3.7.
As for `CN1CCCN[C@@H](Cc2ccc(Cl)cc2)CC(=O)N[C@H]2CCc3ccccc3N(CC(=O)N[C@H](Cc3ccc(Cl)c(Cl)c3)CC1=O)C2=O`, the logD was 4.3.
With `CN1CCCN[C@@H](Cc2ccc(S(C)(=O)=O)cc2)CC(=O)N[C@H]2CCc3ccccc3N(CC(=O)N[C@H](Cc3ccc(Cl)c(CCc4ccccc4)c3)CC1=O)C2=O`, the logD came to 4.1.

For a further data set, the target named is T2, B-cell lymphoma 6 protein.
Assay: not given
Details: not given
Consider `N#Cc1cnn2c3cc(nc12)N1C[C@H](C[C@H]1CO)OC/C=C/COc1cc(cc2c1NC(=O)CC2)N3`, for which the T1/2 stood at 2 min.
